Experimental data pooled from the literature.
Lines come from different studies, so protocols differ.
Read-out: cell growth or viability

| SMILES | cell line | test | setting | endpoint | result |
| --- | --- | --- | --- | --- | --- |
| COc1ccc2/c(=N/c3ccccc3NC(=O)[C@@H](N)CO)cc(-c3ccc4c(c3)OCCO4)oc2c1 | NCI-H1975 | CCK-8 | 1 µM | inhibition | 1.06% |
| CCCCCCCCCCCCCCCCCCOc1ccccc1CC(=O)OCC[N+]1(C)CCOCC1 | NCI-H322M | SRB | 10 µM | inhibition | 20.2% |
| O=C(Nc1cc(C(F)(F)F)cc(C(F)(F)F)c1)Nc1nc2cc(-c3ccc4ncn(Cc5ccccc5)c(=O)c4c3)ccc2s1 | NCI-H1975 | MTT | 72 h | IC50 | > 20000 nM |
| CCCCCCCCCCCCCCCCCCOc1ccccc1CC(=O)OCC[N+]1(C)CCCC1 | NCI-H322M | SRB | 10 µM | inhibition | 31.9% |
| CCCCn1cnc2ccc(-c3ccc(NC(=O)Nc4ccc(F)cc4)nc3)cc2c1=O | NCI-H1975 | CCK-8 | 72 h | IC50 | 1410 nM |
| NCCC(=O)Nc1ccccc1/N=c1\cc(-c2ccc3nc(N)oc3c2)oc2ccccc12 | NCI-H1975 | CCK-8 | 1 µM | inhibition | 43.6% |
| CCCCn1cnc2ccc(-c3ccc(NC(C)=O)nc3)cc2c1=O | NCI-H1975 | CCK-8 | 72 h | IC50 | > 10000 nM |
| C[C@H](Nc1ccc2c(c1)OCCn1cc(N3C(=O)OC[C@H]3C(F)F)nc1-2)C(N)=O | MKN-1 | ATP luminescence | 5 days | EC50 | 438 nM |
| O=C(Nc1ccccc1/N=c1\cc(-c2ccc3c(c2)OCCO3)oc2cc(F)ccc12)N1CCOCC1 | NCI-H1975 | CCK-8 | 1 µM | inhibition | 2.35% |
| O=C(Nc1ccc(F)cc1)Nc1nc2cc(-c3ccc4ncn(CC5CC5)c(=O)c4c3)ccc2s1 | NCI-H1975 | MTT | 72 h | IC50 | 1130 nM |
| Nc1ccccc1/N=c1\cc(-c2ccc3c(c2)OCO3)oc2ccccc12 | NCI-H1975 | CCK-8 | 1 µM | inhibition | 2.1% |
| CCCCCCCCCCCCCCCCCCOc1ccc(CC(=O)OCC[N+]2(C)CCCCC2)cc1 | NCI-H322M | SRB | 10 µM | inhibition | 3.63% |
| CCCCC(=O)Nc1ccc(-c2ccc3ncn(CC)c(=O)c3c2)cn1 | NCI-H1975 | CCK-8 | 72 h | IC50 | 250 nM |
| CCCCCCCCCCCCCCCCCCOc1cccc(CC(=O)OCC[N+](CC)(CC)CC)c1 | NCI-H322M | SRB | 10 µM | inhibition | 22.3% |
| Cc1nc(NC(=O)N2CCC[C@H]2C(N)=O)sc1-c1ccnc(C(C)(C)C(F)(F)F)c1 | MKN-1 | ATP luminescence | 5 days | EC50 | 2110 nM |
| NCCC(=O)Nc1ccccc1/N=c1\cc(-c2ccc3nc(N)oc3c2)oc2ccc(F)cc12 | NCI-H1975 | CCK-8 | 1 µM | inhibition | 63.7% |
| O=C(Nc1cccc(C(F)(F)F)c1)Nc1nc2cc(-c3ccc4ncn(CCN5CCOCC5)c(=O)c4c3)ccc2s1 | NCI-H1975 | MTT | 72 h | IC50 | 1480 nM |

| SMILES | cell line | test | setting | endpoint | result |
| --- | --- | --- | --- | --- | --- |
| CCCn1cnc2ccc(-c3ccc(NC(=O)CC)nc3)cc2c1=O | NCI-H1975 | CCK-8 | 72 h | IC50 | 1080 nM |
| CCCCCCCCCCCCCCCCCCOc1cccc(CC(=O)OCCC[N+](C)(C)C)c1 | NCI-H322M | SRB | 10 µM | inhibition | 4.07% |
| COc1ccc(NC(=O)Nc2nc3cc(-c4ccc5ncn(Cc6ccccc6)c(=O)c5c4)ccc3s2)cc1 | NCI-H1975 | MTT | 72 h | IC50 | > 20000 nM |
| CCCCCCCCCCCCCCCCCCOc1ccc(CC(=O)OCCC[N+](C)(C)C)cc1 | NCI-H322M | SRB | 10 µM | inhibition | 9.97% |
| CCCC(=O)Nc1nc2cc(-c3ccc4ncn(Cc5ccccc5)c(=O)c4c3)ccc2s1 | NCI-H1975 | MTT | 72 h | IC50 | > 20000 nM |
| CCCCC(=O)Nc1ccc(-c2ccc3ncn(CCCC)c(=O)c3c2)cn1 | NCI-H1975 | CCK-8 | 72 h | IC50 | 310 nM |
| COc1ccc2/c(=N/c3ccccc3NC(=O)CN)cc(-c3ccc4c(c3)OCCO4)oc2c1 | NCI-H1975 | CCK-8 | 1 µM | inhibition | 8.23% |
| CC(C)CCn1cnc2ccc(-c3ccc4sc(NC(=O)Nc5ccc(F)cc5)nc4c3)cc2c1=O | NCI-H1975 | MTT | 72 h | IC50 | 960 nM |
| Cc1nc(Nc2ncc(C(=O)Nc3c(C)cccc3Cl)s2)cc(N2CC[C@H](O)C2)n1 | KARPAS-422 | ATP luminescence | 10 µM, 72 h | inhibition | 91% |
| O=C(Nc1ccc(-c2ccc3ncn(Cc4ccccc4)c(=O)c3c2)cn1)C1CCC1 | NCI-H1975 | CCK-8 | 72 h | IC50 | > 10000 nM |
| NCCCC(=O)Nc1ccccc1/N=c1\cc(-c2ccc3c(c2)OCO3)oc2ccccc12 | NCI-H1975 | CCK-8 | 1 µM | inhibition | 1.32% |
| CCCCCCCCCCCCCCCCCCOc1ccccc1CC(=O)OCC[N+]1(C)CCCCC1 | NCI-H322M | SRB | 10 µM | inhibition | 15.4% |
| CNCCC(=O)Nc1ccccc1/N=c1\cc(-c2ccc3nc(N)oc3c2)oc2ccccc12 | NCI-H1975 | CCK-8 | 1 µM | inhibition | 43% |
| CCCn1cnc2ccc(-c3ccc(N4CCCCC4=O)nc3)cc2c1=O | NCI-H1975 | CCK-8 | 72 h | IC50 | > 10000 nM |
| CC(=O)Nc1nc2cc(-c3ccc4ncn(Cc5ccccc5)c(=O)c4c3)ccc2s1 | NCI-H1975 | MTT | 72 h | IC50 | > 20000 nM |
| CCCCC(=O)Nc1ccc(-c2cnc3ccn(CCC)c(=O)c3c2)cn1 | NCI-H1975 | CCK-8 | 72 h | IC50 | 1210 nM |
| O=C(Nc1ccc(Br)cc1)Nc1nc2cc(-c3ccc4ncn(Cc5ccccc5)c(=O)c4c3)ccc2s1 | NCI-H1975 | MTT | 72 h | IC50 | > 20000 nM |
